Source: ChEMBL document CHEMBL3822410, “Novel substituted isoxazole FXR agonists with cyclopropyl, hydroxycyclobutyl and hydroxyazetidinyl linkers: Understanding and improving key determinants of pharmacological properties” (Bioorg Med Chem Lett, 2016)
In brackets after ≈: the same amount, converted by molar mass. Activity calls are given as the source filed them. The calls are words filed in the database; no cut-off is given here.

How the values were obtained:
[1] = target: T1, Bile acid receptor (Homo sapiens) (UniProt Q96RI1); assay: Agonist activity at C-terminal Gal4-tagged human FXR (187 to 472 residues) expressed in HEK-293 cells co-expressing pFRluc by mammalian one hybrid assay relative to GW4064; format: cell-based; conditions: HEK293
T1 sequence (whole entry): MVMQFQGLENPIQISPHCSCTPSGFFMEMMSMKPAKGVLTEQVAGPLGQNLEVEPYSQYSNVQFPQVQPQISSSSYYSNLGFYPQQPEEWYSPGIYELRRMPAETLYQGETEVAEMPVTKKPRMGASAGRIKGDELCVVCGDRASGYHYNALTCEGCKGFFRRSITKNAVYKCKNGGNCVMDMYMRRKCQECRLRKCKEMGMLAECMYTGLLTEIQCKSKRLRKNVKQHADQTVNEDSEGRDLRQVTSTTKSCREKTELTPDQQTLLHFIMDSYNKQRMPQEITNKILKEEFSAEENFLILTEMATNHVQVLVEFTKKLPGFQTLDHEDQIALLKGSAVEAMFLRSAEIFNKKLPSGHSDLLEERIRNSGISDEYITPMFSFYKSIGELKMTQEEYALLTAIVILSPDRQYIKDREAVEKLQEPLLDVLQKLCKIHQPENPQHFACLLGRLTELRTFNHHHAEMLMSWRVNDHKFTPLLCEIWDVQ
Outline: (§1)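 Transient transfection of HEK293 cells with Gal4 DBD–human FXR LBD (187–472) chimera under CMV promoter plus pFRluc Gal4-driven firefly luciferase reporter. Cells treated with serial compound dilutions. EC50 from at least three experiments; efficacy is extrapolated maximum signal of the dose-response, GW4064 set to 100%.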

Bile acid receptor [2] = target: T2, Bile acid receptor (Homo sapiens, UniProt Q96RI1); assay: Agonist activity at C-terminal Gal4-tagged human FXR (187 to 472 residues) expressed in HEK-293 cells co-expressing pFRluc by mammalian one hybrid assay; format: cell-based, HEK293; outline: as §1
T2 sequence (Q96RI1 whole entry): T1 sequence (whole entry)

Bile acid receptor [3] = target: T2, Bile acid receptor; assay: Agonist activity at GST-tagged FXR LBD (187 to 472 residues) (unknown origin) assessed as FXR interaction with b-CPSSHSSLTERHKILHRLLQEGSPS-COOH by FRET assay
[4] = target: T1, Bile acid receptor (Homo sapiens); assay: Agonist activity at GST-tagged FXR LBD (187 to 472 residues) (unknown origin) assessed as FXR interaction with b-CPSSHSSLTERHKILHRLLQEGSPS-COOH by FRET assay relative to GW4064
[5] = Permeability of the compound assessed as compound enrichment in membrane compartment measured after 16 hrs by PAMPA assay relative to control; format: ADME
Outline: (§2)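 PAMPA, 16 h at rt. Flux = [C_acceptor/(C_donor + C_acceptor)] × 100 × 2. Membrane enrichment = C_membrane × 2/(C_acceptor + C_donor), membrane phase extracted into a volume equal to the acceptor or donor compartment.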

[6] = Permeability of the compound assessed as compound influx measured after 16 hrs by PAMPA assay; format: ADME; outline: as §2
[7] = Half life in C57BL/6J mouse at 5 mg/kg, po and 1 mg/kg, iv; format: ADME, organism-based; conditions: in vivo
Outline: (§3)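 Mice dosed 5 mg/kg orally and 1 mg/kg intravenously; bioavailability from both arms, all other parameters (AUC, Cmax, T1/2, Cl/F, Vd/F) calculated from the oral arm.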

[8] = Cmax in C57BL/6J mouse at 5 mg/kg, po and 1 mg/kg, iv; format: ADME, organism-based; conditions: in vivo; outline: as §3
[9] = Aqueous solubility of the compound; format: physicochemical; conditions: buffer
[10] = Apparent oral volume of distribution in C57BL/6J mouse at 5 mg/kg; format: ADME, organism-based; conditions: in vivo; outline: as §3
[11] = Oral bioavailability in C57BL/6J mouse at 5 mg/kg; format: ADME, organism-based; conditions: in vivo; outline: as §3
[12] = AUC in C57BL/6J mouse at 5 mg/kg, po and 1 mg/kg, iv; format: ADME, organism-based; conditions: in vivo; outline: as §3
[13] = Apparent oral clearance in C57BL/6J mouse at 5 mg/kg; format: ADME, organism-based; conditions: in vivo; outline: as §3
Mus musculus [14] = assay: Reduction in total cholesterol level in high fat diet enriched with cholesterol fed C57BL/6J mouse plasma at 10 mg/kg, po through gavage for 10 days measured after 4 hrs of final dosage relative to vehicle treated-control; format: functional, organism-based
Outline: (§4)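 C57BL/6J mice pre-fed and kept on high fat diet (60% kcal fat) with 1% (w/w) cholesterol; 10 mg/kg by oral gavage for 10 days. Plasma total cholesterol and triglycerides taken at sacrifice 4 h after final dose, expressed as % change versus vehicle group.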

Mus musculus [15] = assay: Reduction in total triglyceride level in high fat diet enriched with cholesterol fed C57BL/6J mouse plasma at 10 mg/kg, po through gavage for 10 days measured after 4 hrs of final dosage relative to vehicle treated-control; format: functional, organism-based; outline: as §4

## CC(C)n1nc(C(=O)O)cc1[C@@H]1C[C@H]1c1ccc(OCc2c(-c3c(Cl)cccc3Cl)noc2C2CC2)cc1Cl
[1]
  Efficacy: 79%
Bile acid receptor [2]
  EC50: 4 nM
Bile acid receptor [3]
  EC50: 4 nM
[4]
  Efficacy: 101%

## O=C(O)c1ccc([C@H]2C[C@@H]2c2ccc(OCc3c(-c4c(Cl)cccc4Cl)noc3C3CC3)cc2Cl)cc1 [PX-102]
[1]
  Efficacy: 71%
Bile acid receptor [2]
  EC50: 186 nM
Bile acid receptor [3]
  EC50: 1090 nM
[4]
  Efficacy: 100%

## O=C(O)c1cccc(N2CC(O)(c3ccc(OCc4c(-c5c(Cl)cccc5Cl)noc4C4CC4)cc3Cl)C2)c1
[1]
  Efficacy: 94%
[5]
  fold change (FC): 40
Bile acid receptor [3]
  EC50: 54 nM
[6]
  permeability: 27%
[4]
  Efficacy: 97%

## CCO[C@]1(c2ccc(OCc3c(-c4c(Cl)cccc4Cl)noc3C3CC3)cc2Cl)C[C@H](c2cccc(C(=O)O)c2)C1
[1]
  Efficacy: 89%
Bile acid receptor [2]
  EC50: 220 nM
Bile acid receptor [3]
  EC50: 277 nM
[4]
  Efficacy: 94%

## O=C(O)c1cccc([C@H]2C[C@H](c3ccc(OCc4c(-c5c(Cl)cccc5Cl)noc4C4CC4)cc3Cl)C2)c1
[1]
  Efficacy: 89%
Bile acid receptor [2]
  EC50: 15 nM
[5]
  fold change (FC): 319
Bile acid receptor [3]
  EC50: 24 nM
[6]
  permeability: 0%
[4]
  Efficacy: 100%

## O=C(O)c1ccc([C@@H]2C[C@H]2c2ccc(OCc3c(-c4c(Cl)cccc4Cl)noc3C3CC3)cc2Cl)cc1
[1]
  Efficacy: 89%
Bile acid receptor [2]
  EC50: 47 nM
Bile acid receptor [3]
  EC50: 80 nM
[4]
  Efficacy: 99%

## O=C(O)c1cccc(C2CC2c2ccc(OCc3c(-c4c(Cl)cccc4Cl)noc3C3CC3)cc2Cl)c1 (racemic)
[1]
  Efficacy: 87%
[7]
  half-life: 1 h
[8]
  Cmax: 1060 ng/mL
[9]
  solubility: 20 µM (≈ 11.1 µg/mL)
[10]
  Vd/F: 4.7 L/kg
[11]
  bioavailability: 53%
[12]
  AUC: 800 ng·h/mL
Bile acid receptor [2]
  EC50: 34 nM
[13]
  CL/F: 55 mL/min/kg
[5]
  fold change (FC): 33
Bile acid receptor [3]
  EC50: 32 nM
[6]
  permeability: 17%
[4]
  Efficacy: 102%

## O=C(O)CNC(=O)c1ccc(C2CC2c2ccc(OCc3c(-c4c(Cl)cccc4Cl)noc3C3CC3)cc2Cl)cc1 (racemic)
[1]
  Efficacy: 58%
Bile acid receptor [2]
  EC50: 209 nM
Bile acid receptor [3]
  EC50: 150 nM
[4]
  Efficacy: 100%

## O=C(O)c1ccc(C2CC2c2ccc(OCc3c(-c4c(Cl)cccc4Cl)noc3C3CC3)cc2Cl)cn1 (configuration not stated)
[1]
  Efficacy: 68%
Bile acid receptor [2]
  EC50: 57 nM
Bile acid receptor [3]
  EC50: 66 nM
[4]
  Efficacy: 101%

## O=C(O)c1cccc([C@H]2C[C@@H](c3ccc(OCc4c(-c5c(Cl)cccc5Cl)noc4C4CC4)cc3Cl)C2)c1
[1]
  Efficacy: 88%
Bile acid receptor [2]
  EC50: 92 nM
Bile acid receptor [3]
  EC50: 77 nM
[4]
  Efficacy: 99%

## O=C(O)c1cccc([C@H]2C[C@@H]2c2ccc(OCc3c(-c4c(Cl)cccc4Cl)noc3C3CC3)cc2Cl)c1
[1]
  Efficacy: 88%
Bile acid receptor [2]
  EC50: 90 nM
Bile acid receptor [3]
  EC50: 219 nM
[4]
  Efficacy: 101%

## O=C(O)c1cncc(C2CC2c2ccc(OCc3c(-c4c(Cl)cccc4Cl)noc3C3CC3)cc2Cl)c1 (configuration not stated)
[1]
  Efficacy: 73%
[9]
  solubility: 165 µM (≈ 91.7 µg/mL)
Bile acid receptor [2]
  EC50: 14 nM
Bile acid receptor [3]
  EC50: 10 nM
[4]
  Efficacy: 103%

## O=C(NCCS(=O)(=O)O)c1ccc(C2CC2c2ccc(OCc3c(-c4c(Cl)cccc4Cl)noc3C3CC3)cc2Cl)cc1 (racemic)
[1]
  Efficacy: 34%
Bile acid receptor [2]
  EC50: 1370 nM
Bile acid receptor [3]
  EC50: 76 nM
[4]
  Efficacy: 98%

## CO[C@]1(c2ccc(OCc3c(-c4c(Cl)cccc4Cl)noc3C3CC3)cc2Cl)C[C@H](c2cccc(C(=O)O)c2)C1
[1]
  Efficacy: 75%
Bile acid receptor [2]
  EC50: 102 nM
Bile acid receptor [3]
  EC50: 79 nM
[4]
  Efficacy: 93%

## O=C(O)c1cccc([C@H]2C[C@](OCCO)(c3ccc(OCc4c(-c5c(Cl)cccc5Cl)noc4C4CC4)cc3Cl)C2)c1
[1]
  Efficacy: 68%
Bile acid receptor [2]
  EC50: 377 nM
Bile acid receptor [3]
  EC50: 373 nM
[4]
  Efficacy: 97%

## CS(=O)(=O)NC(=O)c1ccc([C@@H]2C[C@H]2c2ccc(OCc3c(-c4c(Cl)cccc4Cl)noc3C3CC3)cc2Cl)cc1
[1]
  Efficacy: 81%
Bile acid receptor [2]
  EC50: 44 nM
Bile acid receptor [3]
  EC50: 48 nM
[4]
  Efficacy: 94%

## O=C(O)c1cccc([C@@H]2C[C@H]2c2ccc(OCc3c(-c4c(Cl)cccc4Cl)noc3C3CC3)cc2Cl)c1
[1]
  Efficacy: 98%
Mus musculus [14]
  Activity: inactive
Bile acid receptor [2]
  EC50: 29 nM
Mus musculus [15]
  Activity: inactive
Bile acid receptor [3]
  EC50: 18 nM
[4]
  Efficacy: 100%

## Cn1nc(C(=O)O)c2ccc(C3CC3c3ccc(OCc4c(-c5c(Cl)cccc5Cl)noc4C4CC4)cc3Cl)cc21 (racemic)
[1]
  Efficacy: 84%
Bile acid receptor [2]
  EC50: 14 nM
Bile acid receptor [3]
  EC50: 13 nM
[4]
  Efficacy: 104%

## Cn1nc(C(=O)O)c2ccc([C@H]3C[C@](O)(c4ccc(OCc5c(-c6c(Cl)cccc6Cl)noc5C5CC5)cc4Cl)C3)cc21
[1]
  Efficacy: 82%
Bile acid receptor [2]
  EC50: 50 nM
Bile acid receptor [3]
  EC50: 19 nM
[4]
  Efficacy: 99%

## O=C(O)c1ccc([C@H]2C[C@](O)(c3ccc(OCc4c(-c5c(Cl)cccc5Cl)noc4C4CC4)cc3Cl)C2)cc1
[1]
  Efficacy: 71%
[7]
  half-life: 1.1 h
[8]
  Cmax: 96 ng/mL
[9]
  solubility: 192 µM (≈ 112 µg/mL)
[10]
  Vd/F: 3.9 L/kg
[11]
  bioavailability: 41%
[12]
  AUC: 180 ng·h/mL
Bile acid receptor [2]
  EC50: 63 nM
[13]
  CL/F: 190 mL/min/kg
[5]
  fold change (FC): 9
Bile acid receptor [3]
  EC50: 24 nM
[6]
  permeability: 21%
[4]
  Efficacy: 105%

## Clc1cc(OCc2c(-c3c(Cl)cccc3Cl)noc2C2CC2)ccc1C1CC1c1ccc(-c2nnn[nH]2)nc1 (configuration not stated)
[1]
  Efficacy: 79%
Bile acid receptor [2]
  EC50: 111 nM
Bile acid receptor [3]
  EC50: 131 nM
[4]
  Efficacy: 101%

## CS(=O)(=O)NC(=O)c1ccc(C2CC2c2ccc(OCc3c(-c4c(Cl)cccc4Cl)noc3C3CC3)cc2Cl)cc1 (racemic)
[1]
  Efficacy: 88%
Bile acid receptor [2]
  EC50: 44 nM
Bile acid receptor [3]
  EC50: 90 nM
[4]
  Efficacy: 100%
